Assay outcomes as filed in PubChem.
This is a sample that favours compounds with a hit; in the whole collection about 5.5% have one here.
PostGolgi ctrl = growth inhibition of yeast control strain, primary screen, counter-screen for post-Golgi transport modulator project. efflux-deficient yeast background strain, growth absorbance A615, 16 h. inhibition, % at 10 µM. 98,000 compounds, 5% hits. AID 738, 2007
Ecoli WT expand = growth inhibitors of wild-type E. coli, primary screen, strain BW25113, expanded library, OD600 | OD600 absorbance | growth inhibition, % at 100 µM | 98,000 compounds, 0.15% hits;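 active = growth inhibition above about 50% at one test dose, limit read from the data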;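 note: growth measured after 20 h incubation at 37 °C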
PostGolgi yeast = phenotypic screen on post-Golgi transport, primary screen; post-Golgi transport phenotypic cell assay; inhibition, % at 10 µM; 98,000 compounds, 0.9% hits; AID 739, 2007;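 note: yeast cells grown in 1536-well plates; yeast grown about 18 h at 30C before absorbance read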
PLAP activator = PLAP enzyme activators, biochemical, luminescence, HTS; Alkaline phosphatase, placental type (Homo sapiens), P05187; purified PLAP enzyme, luminescent substrate read-out; stronger effect = higher value; activation fold at 20 µM; 96,000 compounds, 1.2% hits; AID 696, 2007; in the data active = activation fold above about 2
Target sequence (P05187 whole entry, looked up): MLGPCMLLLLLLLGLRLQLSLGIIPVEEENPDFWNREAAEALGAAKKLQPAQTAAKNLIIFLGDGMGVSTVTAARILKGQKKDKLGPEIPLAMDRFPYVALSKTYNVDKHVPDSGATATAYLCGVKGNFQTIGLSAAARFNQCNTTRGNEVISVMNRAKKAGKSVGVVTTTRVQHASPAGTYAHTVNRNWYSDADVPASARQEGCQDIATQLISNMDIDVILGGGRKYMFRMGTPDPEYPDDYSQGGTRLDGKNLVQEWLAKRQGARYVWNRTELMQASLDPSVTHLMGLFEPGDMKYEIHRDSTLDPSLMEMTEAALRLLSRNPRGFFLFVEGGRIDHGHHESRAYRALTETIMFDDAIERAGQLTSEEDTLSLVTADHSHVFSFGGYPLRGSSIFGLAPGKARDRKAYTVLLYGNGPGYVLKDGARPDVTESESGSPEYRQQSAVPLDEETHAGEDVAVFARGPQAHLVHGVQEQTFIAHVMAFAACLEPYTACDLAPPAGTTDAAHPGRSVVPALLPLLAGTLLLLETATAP
HePTP inhibitor = inhibitors of human HePTP phosphatase, primary screen, biochemical, absorbance, leukemia target | Tyrosine-protein phosphatase non-receptor type 7 (Homo sapiens), P35236 | recombinant HePTP phosphatase activity, OD absorbance | inhibition, % at 20 µM | 110,000 compounds, 0.64% hits; in the data active = inhibition above about 50%;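 note: plate controls were vehicle for no effect and reference inhibitor for full effect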
Ecoli tolC = growth inhibitors of E. coli tolC mutant, primary screen, strain BW25113 ΔtolC::kan, 384-well; OD615; growth inhibition, % at 10 µM (by protocol); 65,000 compounds, 2.2% hits; AID 573, 2007;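 active = growth inhibition at or above a cutoff equal to the mean over every tested compound plus 3 SD, cut at about 60% in these data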;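 note: growth measured after 20 h incubation at 37 °C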
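Material: E. coli BW25113 ΔtolC::kan, tolC deletion mutant strain. Measure: percent growth inhibition. Schedule: 37 °C, 20 h exposure. Doses: single-point testing at 10 µM. Signal: A615 absorbance measurement. Buffer or medium: kanamycin-containing LB broth (50 µg/mL).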
* = called active by the depositor; . = no result shown. Cut-off read from the data, not from the text of the source, unless noted: active = inhibition above about 30%; inactive = the rest.

SMILES	PostGolgi ctrl	Ecoli WT expand	PostGolgi yeast	PLAP activator	HePTP inhibitor	Ecoli tolC
CC(C)Cc1nc(NCCN2CCOCC2)c(C#N)c2c1COC(C)(C)C2	99.9*	13.0	51.2*	1.5	-1.1	12.6
Cc1cccc2cc(C#N)c(NCCCn3ccnc3)nc12	8.6	16.0	39.8*	1.5	-3.4	53.7
CCOC(=O)CSc1nc2cc(C(=O)NCC3CCCO3)ccc2c(=O)n1Cc1ccco1 (stereo not given)	10.1	-6.0	-3.5	0.9	-11.2	3.4
CCOc1cc(CNC(C)(C)CO)cc(Br)c1OCc1ccc(Cl)cc1Cl	90.7*	27.0	12.9	1.4	.	.
CCOC(=O)c1oc2cc(O)cc(C)c2c(=O)c1-c1cscn1	5.8	6.0	-7.2	1.2	-2.7	7.0
COc1ccc(Nc2nc(NC(C)(C)C)nc(N3CCCC3)n2)c(OC)c1	62.7*	-17.0	5.3	1.5	.	.
COc1ccc(Cl)cc1C(=O)Nc1ccccc1N1CCN(C(=O)C(C)C)CC1	53.7*	-11.0	11.0	1.4	-3.2	10.5
CCn1cc(C(=O)OC(C)C(=O)Nc2c(C)n(C)n(-c3ccccc3)c2=O)c(=O)c2ccc(C)nc21 (stereo not given)	0.0	26.0	9.1	1.8	9.0	98.8*
O=C1NC(=S)NC(=O)C1=Cc1ccc(OCc2ccccc2Cl)cc1	.	.	.	.	12.3	.
c1ccc(N2CCN(c3nc4ccccc4n4cnnc34)CC2)cc1	22.6	-10.0	5.7	1.5	.	.
O=C(Nc1ccc(O)cc1)c1ccc(Oc2ccc([N+](=O)[O-])cc2)cc1	.	.	.	.	-7.5	.
O=C(NCCN1CCc2ccccc21)c1cccs1	.	.	.	.	-8.2	.
Cc1ccc(OCCN2CCN(C(=O)CCC(=O)Nc3nnc(C(C)C)s3)CC2)cc1	39.9*	6.0	-3.0	1.5	11.1	13.0
c1cc2c3c(cccc3c1)-c1nc3nonc3nc1-2	.	.	.	.	-6.1	.
Cc1csc2ncc(C(=O)Nc3ccon3)c(=O)n12	41.0*	1.0	2.3	.	2.7	-37.2
CC(=O)Nc1ccc(-c2csc(N)n2)cc1	.	.	.	.	4.1	.
CCOC(=O)c1nn(-c2ccccc2F)c(-c2ccccc2)c1C(=O)c1ccccc1	32.1*	-11.0	7.6	1.3	.	.
CC(C)CC(NC(=O)/C(=C\c1ccc(Cl)cc1)NC(=O)c1ccco1)C(=O)OCc1ccccc1 (stereo not given)	.	.	.	.	-2.0	.
Clc1cccc(/C=N\Nc2nccs2)c1	11.8	17.0	1.8	2.1*	.	.
CCOc1cc2c(C#N)c(N3CCOCC3)nc(N)c2c(N)n1	3.1	0.0	5.6	0.8	3.9	-0.3
CCc1ccccc1NC(=O)CN(c1ccc(C(C)C)cc1)S(=O)(=O)c1ccccc1	.	.	.	.	3.1	.
O=C(c1ccccc1)N1CCN(S(=O)(=O)N2CCCCC2)CC1	44.1*	6.0	-6.3	1.3	-8.6	-9.4
CC(=O)N1CCc2cc(S(=O)(=O)NCCC(=O)N3CCc4ccccc4C3)ccc21	3.0	0.0	6.6	1	-5.3	1.7
O=C1NC(=O)N(c2ccccc2)C(=O)/C1=C\c1ccc(Br)o1	.	.	.	.	68.9*	.
COc1ccc(C2c3sc(=O)[nH]c3SC3C4CCC(C4)C23)cc1 (stereo not given)	26.5	-8.0	7.7	1.6	-12.4	100.0*
SMILES	PostGolgi ctrl	Ecoli WT expand	PostGolgi yeast	PLAP activator	HePTP inhibitor	Ecoli tolC
NC(=O)c1ccc(NC(=O)c2cc3ccccc3o2)cc1	.	.	.	.	3.8	.
c1ccc2[nH]c(NC3=NCCC3)nc2c1	0.4	21.0	3.3	2.1*	-4.4	1.3
CC1CCCC/C1=N/Nc1ccc([N+](=O)[O-])cc1[N+](=O)[O-] (stereo not given)	36.4*	1.0	-3.4	0.1	.	.
COC(=O)c1[nH]c2ccc(C)cc2c1NC(=O)CN1CCCc2ccccc21	47.6*	5.0	-2.4	0.7	10.7	17.4
O=C1C=C(c2ccccc2)C(=O)N1Nc1ccccc1	29.7	11.0	103.5*	0.9	.	.
O=S(=O)(Nc1nc(-c2sccc2Cl)cs1)c1cc(Cl)ccc1Cl	35.0*	23.0	-2.0	1.3	.	.
Cc1cccc(OCCn2c(NC(=O)c3ccco3)nc3ccccc32)c1	50.8*	-6.0	2.6	0.9	-1.7	98.2*
Cc1ccc(-c2cc(C(=O)NCCCN3CCOCC3)no2)cc1	-3.9	1.0	-5.5	1.2	4.3	-4.8
Cc1ccc2[nH]c(=O)c(C(c3nnnn3CC3CCCO3)N3CCOCC3)cc2c1 (stereo not given)	4.8	-4.0	2.5	1.1	1.1	-5.6
CCC(CO)n1c(SCc2cc(=O)oc3cc(C)ccc23)nc2ccccc2c1=O (stereo not given)	46.6*	-6.0	41.2*	2.7*	.	.
CCCn1c(SCC(N)=O)nc2c(c1=O)C1(CCCC1)Cc1ccccc1-2	44.2*	1.0	3.4	0.8	5.2	6.3
Cc1ccc(C2C(C(=O)/C=C/c3ccccc3)=C(O)C(=O)N2CCCCCC(=O)O)cc1 (stereo not given)	.	.	.	.	4.5	.
Clc1ccc(Cc2nnn(-c3ccccc3)n2)cc1	.	.	.	.	4.1	.
CC(C)CCn1c(=O)c2ccccc2c2ccccc2c1=O	21.8	1.0	3.1	0.8	.	.
CC(=O)NCCN=Cc1c(O)[nH]c2ccccc12	.	.	.	.	7.7	.
Cc1ccc(-c2cc(C(=O)NCc3cnn(C)c3C)c3cc(Br)ccc3n2)cc1	49.9*	3.0	-8.8	0.9	.	.
COc1ccccc1OCCn1cc(C(=O)c2ccco2)c2ccccc21	25.2	-19.0	35.2*	1	2.2	50.0
Cc1c(NC(=O)C(C)OC(=O)[C@@H](NC(=O)c2ccccc2)C(C)C)c(=O)n(-c2ccccc2)n1C (stereo not given in full)	30.6*	0.0	-4.2	1.1	.	.
COc1ccc(-c2cc(C(=O)N3CCCc4ccccc43)no2)cc1	9.5	-17.0	1.3	0.9	-2.3	62.7*
CC(C)(C)NC(=O)CSc1nc2ccccc2n1-c1ccccc1	33.1*	4.0	5.6	1.6	.	.
CC1=NN(C(=O)c2cccc(Cn3nc(C)c([N+](=O)[O-])c3C)c2)C(O)(C(F)(F)F)C1 (stereo not given)	-2.9	4.0	0.6	2.1*	.	.
O=C(Nc1ccc2c(c1)OCO2)C1CCN(Cc2cnn(-c3ccccc3)c2-n2cccc2)CC1	4.0	-3.0	0.5	2.9*	10.9	18.8
CCOc1ccc(N=c2scc(-c3ccccc3)n2CCO)cc1	3.3	-12.0	-3.5	0.9	.	.
C=C(C)COc1ccc2oc(-c3ccccc3)c(C(=O)OCC)c2c1	.	.	.	.	-4.4	.
CCC(Sc1nc2cc3c(cc2c(=O)n1Cc1ccco1)OCO3)C(=O)NCCOC (stereo not given)	31.0*	3.0	9.8	0.9	.	.
CCOC(=O)C(C#N)C(c1ccc(C)cc1)C1CCOC(C)(CC)C1 (stereo not given)	.	.	.	.	3.3	.
CC(C)(C#Cc1ccc(Br)cc1)OC(=O)Nc1cccc2ccccc12	.	.	.	.	-7.3	.
